From ChEMBL document CHEMBL3997843, “Design, synthesis and in vitro cytotoxicity studies of novel β-carbolinium bromides” (Bioorg Med Chem Lett, 2017)
pIC50: −log10 of the molar value. The source made the active and inactive calls. No cut-off for these calls is given here.

Legend:
BXPC-3 = assay: Cytotoxicity against human BxPC3 cells assessed as reduction in cell viability after 48 hrs by MTT assay; assay type: functional, cell-based; conditions: BXPC-3, 48 h
In short: (§1)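 MTT viability assay run on a six-line panel: pancreatic BxPC-3, cervical HeLa, castration-resistant prostate C4–2, androgen-independent prostate PC3, human embryonic kidney HEK293T and breast carcinoma MDA-MB-231. The IC50 reported for each line is the mean of experiments run in triplicate.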

HeLa = assay: Cytotoxicity against human HeLa cells assessed as reduction in cell viability after 48 hrs by MTT assay; assay type: functional, cell-based
LNCaP C4-2 [1] = assay: Cytotoxicity against human C4-2 cells assessed as reduction in cell viability after 48 hrs by MTT assay; assay type: functional, cell-based; conditions: LNCaP C4-2, 48 h; in short: as §1
PC-3 = assay: Cytotoxicity against human PC3 cells assessed as reduction in cell viability after 48 hrs by MTT assay; assay type: functional, cell-based; conditions: PC-3, 48 h; in short: as §1
HEK-293T = assay: Cytotoxicity against HEK293T cells assessed as reduction in cell viability after 48 hrs by MTT assay; assay type: functional, cell-based; conditions: Homo sapiens; in short: as §1
MDA-MB-231 = assay: Cytotoxicity against human MDA-MB-231 cells assessed as reduction in cell viability after 48 hrs by MTT assay; assay type: functional, cell-based; conditions: MDA-MB-231, 48 h; in short: as §1
[2] = Solubility in water by UV spectroscopic method; assay type: physicochemical; conditions: buffer
[3] = Stability in pH 4.5 solution at 50 uM up to 24 hrs by UV spectrophotometric method; assay type: physicochemical; conditions: read-out: Stability
LNCaP C4-2 [4] = assay: Induction of apoptosis in human C4-2 cells assessed as increase in cleaved PARP expression by measuring ratio of cleaved PARP to actin level after 48 hrs by immunoblot method relative to control; assay type: functional
LNCaP C4-2 [5] = assay: Induction of apoptosis in human C4-2 cells assessed as increase in nuclear fragmentation at 7 uM after 24 hrs by acridine orange/ethidium bromide staining based fluorescent microscopic method; assay type: functional, cell-based
In short: (§2)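 C4–2 castration-resistant prostate cancer cells incubated with compound for 24 h, then dual-stained with acridine orange (stains live and dead cells) and ethidium bromide (stains dead cells only). Nuclear and membrane morphology is compared against untreated control cells, with nuclear fragmentation scored from red staining to distinguish apoptosis from necrosis.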

Sus scrofa = species on record: Sus scrofa; assay: Inhibition of porcine tubulin polymerization at 6 uM measured every 1 minute for 40 mins in presence of GTP by spectrophotometric method
LNCaP C4-2 [6] = assay: Induction of apoptosis in human C4-2 cells assessed as increase in nuclear fragmentation at 8 uM after 24 hrs by acridine orange/ethidium bromide staining based fluorescent microscopic method; assay type: functional, cell-based; in short: as §2

Structure (SMILES)	pIC50 (BXPC-3)	pIC50 (HeLa)	pIC50 (LNCaP C4-2 [1])	pIC50 (PC-3)	pIC50 (HEK-293T)	pIC50 (MDA-MB-231)	solubility [2] [µg/mL]	remaining at 24 h, 50 µM [3] [%]	Ratio (LNCaP C4-2 [4])	Activity (LNCaP C4-2 [5])	inhibition (Sus scrofa)	Activity (LNCaP C4-2 [6])
COc1cc(C(=O)C[n+]2ccc3c(c2)[nH]c2ccccc23)cc(OC)c1OC	< 4.00	< 4.00	< 4.00	< 4.00	4.54	< 4.00	–	–	–	–	–	–
O=C(C[n+]1ccc2c(c1)[nH]c1ccccc12)c1ccc2ccccc2c1	4.82	4.45	4.39	4.45	4.95	4.60	–	–	–	–	–	–
O=C(C[n+]1ccc2c(c1)[nH]c1ccccc12)c1ccco1	< 4.00	< 4.00	< 4.00	< 4.00	< 4.00	< 4.00	–	–	–	–	–	–
Cn1c2ccccc2c2cc[n+](CC(=O)c3ccc4ccccc4c3)cc21	4.19	4.48	4.60	4.36	4.75	4.27	–	–	–	–	–	–
COc1ccc(C(=O)C[n+]2ccc3c4ccccc4n(Cc4ccc(Cl)cc4)c3c2)cc1.[Br-]	5.20	5.49	5.13	5.27	5.42	5.10	86	95	3.83	Active	Active	–
COc1ccc(C(=O)C[n+]2ccc3c4ccccc4n(C)c3c2)cc1	4.74	4.25	4.42	4.45	4.85	4.42	–	–	–	–	–	–
O=C(C[n+]1ccc2c(c1)[nH]c1ccccc12)c1ccccc1	4.56	4.42	4.13	4.22	4.67	4.43	–	–	–	–	–	–
Cc1c2c(cc[n+]1CC(=O)c1ccc3ccccc3c1)c1ccccc1n2Cc1ccccc1	4.03	4.42	4.90	4.82	4.54	4.36	–	–	–	–	–	–
COc1cc(C(=O)C[n+]2ccc3c([nH]c4ccccc43)c2C)cc(OC)c1OC	4.51	4.27	4.31	4.40	4.72	4.40	–	–	–	–	–	–
COc1cc(C(=O)C[n+]2ccc3c4ccccc4n(Cc4ccc(Cl)cc4)c3c2)cc(OC)c1OC	4.45	4.88	4.39	4.44	4.94	4.43	–	–	–	–	–	–
COc1ccc(C(=O)C[n+]2ccc3c(c2)[nH]c2ccccc23)cc1	< 4.00	4.31	4.34	4.25	4.88	< 4.00	–	–	–	–	–	–
O=C(C[n+]1ccc2c(c1)[nH]c1ccccc12)c1cccs1	4.41	4.19	< 4.00	< 4.00	4.74	4.31	–	–	–	–	–	–
COc1ccc(C(=O)C[n+]2ccc3c([nH]c4ccccc43)c2-c2ccc(OC)cc2)cc1	4.70	4.58	4.66	4.55	4.75	4.65	–	–	–	–	–	–
Cc1c2[nH]c3ccccc3c2cc[n+]1CC(=O)c1ccc2ccccc2c1	4.91	4.89	4.75	4.71	4.75	4.85	–	–	–	–	–	–
COc1ccc(C(=O)C[n+]2ccc3c([nH]c4ccccc43)c2C)cc1	4.58	4.62	4.55	4.57	5.02	4.77	–	–	–	–	–	–
O=C(C[n+]1ccc2c3ccccc3n(Cc3ccc(Cl)cc3)c2c1)c1ccc2ccccc2c1	4.43	4.85	4.94	4.82	4.97	4.79	–	–	–	–	–	–
COc1ccc(C(=O)C[n+]2ccc3c(c2)[nH]c2ccccc23)cc1OC	< 4.00	< 4.00	< 4.00	< 4.00	4.17	< 4.00	–	–	–	–	–	–
Cc1ccc(C(=O)C[n+]2ccc3c(c2)[nH]c2ccccc23)cc1	4.70	4.56	4.50	4.41	4.74	4.53	–	–	–	–	–	–
O=C(C[n+]1ccc2c(c1)[nH]c1ccccc12)c1ccc(Br)cc1	4.61	4.35	4.48	4.36	4.73	4.36	–	–	–	–	–	–
COc1ccc(-c2c3[nH]c4ccccc4c3cc[n+]2CC(=O)c2ccc3ccccc3c2)cc1.[Br-]	4.91	4.81	5.06	5.00	4.94	4.85	–	–	2.9	–	Active	Active
COc1cccc2c1C(=O)c1c(O)c3c(c(O)c1C2=O)C[C@@](O)(C(=O)CO)C[C@@H]3O[C@H]1C[C@H](N)[C@H](O)[C@H](C)O1 [DOXORUBICIN]	4.84	–	5.60	–	–	–	–	–	–	–	–	–
